Assay results from ChEMBL document CHEMBL3352129, “Synthesis and biological activity of cyclolinopeptide A analogues modified with γ(3)-bis(homophenylalanine)” (Eur J Med Chem, 2014).
Activity calls are given as the source filed them. The rule behind the calls is not given here. Numbered stars: 1 amine (or outer) side, 2 acyl side, 3 side chain; on linkers, the order of the positions; unused ones are H or OH. Square brackets hold non-standard residues; d marks the D form. Peptide text beside a SMILES is read from it. GABA(3S-Bn) = O=C(C[C@@H](CN[*:1])Cc1ccccc1)[*:2]; GABA(3R-Bn) = O=C(C[C@H](CN[*:1])Cc1ccccc1)[*:2]

How the values were obtained:
PBMC [1] = experiment: Cytotoxicity against human PBMC cells at 1 to 100 ug/ml after 24 hrs by MTT assay; assay type: cell-based
Summary of the method: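 Human PBMC from a single donor were plated at 3×10^5/well in RPMI-1640 with 10% FCS. Compounds at 1, 10 or 100 μg/mL were added for 24 h. Viability was read by MTT and expressed as percent viable cells versus matching DMSO controls.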

PBMC [2] = experiment: Antiproliferative activity against human PBMC assessed as inhibition of PHA-induced proliferation at 1 to 100 ug/ml; assay type: functional, cell-based
Summary of the method: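 Human PBMC from a single donor were isolated on a ficoll gradient and plated at 2×10^5 cells/well in RPMI-1640 with 10% FCS. Stimulation was PHA 5 μg/mL. Compounds were tested at 1, 10 and 100 μg/mL, with DMSO dilutions as control. After 4 days, proliferation was read by MTT. Result is mean OD of quadruplicate wells ± SE.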

Blood [3] = experiment: Inhibition of LPS-induced TNFalpha secretion in human whole blood cells at 25 ug/ml by immune assay; assay type: functional
Summary of the method: (§1)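 Venous blood from a single donor was diluted 10× in RPMI-1640 and stimulated with E. coli LPS 1 μg/mL, serotype 0:111:B4. Compounds were added at 5 or 25 μg/mL, with DMSO dilutions as controls. After overnight culture, supernatants were frozen at −20 °C. TNF-α was then measured by ELISA.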

[4] = Retention time of the compound; assay type: physicochemical
Blood [5] = experiment: Stimulation of LPS-induced TNFalpha secretion in human whole blood cells at 5 ug/ml by immuno assay; assay type: functional, cell-based; summary of the method: as §1
Blood [6] = experiment: Stimulation of LPS-induced TNFalpha secretion in human whole blood cells at 25 ug/ml by immuno assay; assay type: functional, cell-based; summary of the method: as §1
Blood [7] = experiment: Inhibition of LPS-induced TNFalpha secretion in human whole blood cells at 5 ug/ml by immune assay; assay type: functional; summary of the method: as §1
Mus musculus [8] = experiment: Immunosuppressive effect in ovalbumin-induced mouse delayed type hypersensitivity model assessed as inhibition of DTH reaction at 100 ug, ip treated 2 hrs before ovalbumin sensitization; assay type: functional
Summary of the method: (§2)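 CBA mice were sensitized s.c. at tail base with 5 μg OVA in complete Freund's adjuvant. After 4 days they were challenged with 50 μg OVA in incomplete adjuvant in hind foot pads. Swelling was measured by caliper 24 h later. Unsensitized challenged mice gave background. Compounds in DMSO/saline were given i.p. 2 h before sensitization or 2 h before elicitation, with solvent controls. Result: 5 mice/group, DTH units (10^-2 cm) ± SE.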

Mus musculus [9] = experiment: Immunosuppressive effect in ovalbumin-induced mouse delayed type hypersensitivity model assessed as inhibition of DTH reaction at 100 ug, ip treated 2 hrs before elicitation of DTH reaction with secoond dose of antigen; assay type: functional, organism-based; summary of the method: as §2

Compound | Activity (PBMC [1]) | inhibition (PBMC [2]) | inhibition (Blood [3]) | Retention_time [4] | Activity (Blood [5]) | Activity (Blood [6]) | inhibition (Blood [7]) | inhibition (Mus musculus [8]) | inhibition (INH) (Mus musculus [8]) | inhibition (Mus musculus [9]) | inhibition at 5 µg/mL (Blood [7]) | inhibition at 25 µg/mL (Blood [3])
CC[C@H](C)[C@H](N)C(=O)N[C@H](C(=O)N[C@@H](CC(C)C)C(=O)N[C@H](C(=O)N1CCC[C@H]1C(=O)N1CCC[C@H]1C(=O)N[C@@H](Cc1ccccc1)C(=O)NC[C@@H](CC(=O)N[C@@H](CC(C)C)C(=O)O)Cc1ccccc1)C(C)C)[C@@H](C)CC (H-IILVPPF[GABA(3R-Bn)]L-OH) | Non-toxic | inactive | Active | 14.168 min | – | – | – | – | – | – | – | –
CC[C@H](C)[C@H](N)C(=O)N[C@H](C(=O)N[C@@H](CC(C)C)C(=O)N[C@H](C(=O)N1CCC[C@H]1C(=O)N1CCC[C@H]1C(=O)N[C@@H](Cc1ccccc1)C(=O)NC[C@H](CC(=O)N[C@@H](CC(C)C)C(=O)O)Cc1ccccc1)C(C)C)[C@@H](C)CC (H-IILVPPF[GABA(3S-Bn)]L-OH) | Non-toxic | inactive | – | 13.177 min | Active | Active | – | – | – | – | – | –
CC[C@H](C)[C@H](N)C(=O)N[C@H](C(=O)N[C@@H](CC(C)C)C(=O)N[C@H](C(=O)N1CCC[C@H]1C(=O)N1CCC[C@H]1C(=O)NC[C@@H](CC(=O)N[C@@H](Cc1ccccc1)C(=O)N[C@@H](CC(C)C)C(=O)O)Cc1ccccc1)C(C)C)[C@@H](C)CC (H-IILVPP[GABA(3R-Bn)]FL-OH) | Non-toxic | inactive | Active | 13.383 min | – | – | Active | – | – | – | – | –
CC[C@H](C)[C@H](N)C(=O)N[C@H](C(=O)N[C@@H](CC(C)C)C(=O)N[C@H](C(=O)N1CCC[C@H]1C(=O)N1CCC[C@H]1C(=O)NC[C@@H](CC(=O)NC[C@@H](CC(=O)N[C@@H](CC(C)C)C(=O)O)Cc1ccccc1)Cc1ccccc1)C(C)C)[C@@H](C)CC (H-IILVPP[GABA(3R-Bn)][GABA(3R-Bn)]L-OH) | Non-toxic | inactive | Active | 14.073 min | – | – | Active | Active | 50% | Active | – | –
CC[C@H](C)[C@H](N)C(=O)N[C@H](C(=O)N[C@@H](CC(C)C)C(=O)N[C@H](C(=O)N1CCC[C@H]1C(=O)N1CCC[C@H]1C(=O)NC[C@@H](CC(=O)NC[C@H](CC(=O)N[C@@H](CC(C)C)C(=O)O)Cc1ccccc1)Cc1ccccc1)C(C)C)[C@@H](C)CC (H-IILVPP[GABA(3R-Bn)][GABA(3S-Bn)]L-OH) | Non-toxic | inactive | – | 13.085 min | Active | Active | – | – | – | – | – | –
CC[C@H](C)[C@H](N)C(=O)N[C@H](C(=O)N[C@@H](CC(C)C)C(=O)N[C@H](C(=O)N1CCC[C@H]1C(=O)N1CCC[C@H]1C(=O)NC[C@H](CC(=O)N[C@@H](Cc1ccccc1)C(=O)N[C@@H](CC(C)C)C(=O)O)Cc1ccccc1)C(C)C)[C@@H](C)CC (H-IILVPP[GABA(3S-Bn)]FL-OH) | Non-toxic | inactive | – | 12.69 min | Active | Active | – | – | – | – | – | –
CC[C@H](C)[C@H](N)C(=O)N[C@H](C(=O)N[C@@H](CC(C)C)C(=O)N[C@H](C(=O)N1CCC[C@H]1C(=O)N1CCC[C@H]1C(=O)NC[C@H](CC(=O)NC[C@@H](CC(=O)N[C@@H](CC(C)C)C(=O)O)Cc1ccccc1)Cc1ccccc1)C(C)C)[C@@H](C)CC (H-IILVPP[GABA(3S-Bn)][GABA(3R-Bn)]L-OH) | Non-toxic | inactive | – | 13.938 min | – | – | – | – | – | – | – | –
CC[C@H](C)[C@H](N)C(=O)N[C@H](C(=O)N[C@@H](CC(C)C)C(=O)N[C@H](C(=O)N1CCC[C@H]1C(=O)N1CCC[C@H]1C(=O)NC[C@H](CC(=O)NC[C@H](CC(=O)N[C@@H](CC(C)C)C(=O)O)Cc1ccccc1)Cc1ccccc1)C(C)C)[C@@H](C)CC (H-IILVPP[GABA(3S-Bn)][GABA(3S-Bn)]L-OH) | Non-toxic | inactive | – | 13.233 min | Active | Active | – | – | – | – | – | –
CC[C@H](C)[C@@H]1NC(=O)[C@H](CC(C)C)NC(=O)[C@H](Cc2ccccc2)NC(=O)C[C@@H](Cc2ccccc2)CNC(=O)[C@@H]2CCCN2C(=O)[C@@H]2CCCN2C(=O)[C@H](C(C)C)NC(=O)[C@H](CC(C)C)NC(=O)[C@H]([C@@H](C)CC)NC1=O (cyclo(FLIILVPP[GABA(3R-Bn)])) | Dose-dependent effect | Active | – | 10.033 min | – | – | – | – | – | – | – | –
CC[C@H](C)[C@@H]1NC(=O)[C@H](CC(C)C)NC(=O)[C@H](Cc2ccccc2)NC(=O)C[C@H](Cc2ccccc2)CNC(=O)[C@@H]2CCCN2C(=O)[C@@H]2CCCN2C(=O)[C@H](C(C)C)NC(=O)[C@H](CC(C)C)NC(=O)[C@H]([C@@H](C)CC)NC1=O (cyclo(FLIILVPP[GABA(3S-Bn)])) | Dose-dependent effect | Active | – | 9.89 min | – | – | – | – | – | – | – | –
CC[C@H](C)[C@@H]1NC(=O)[C@H](CC(C)C)NC(=O)C[C@@H](Cc2ccccc2)CNC(=O)[C@H](Cc2ccccc2)NC(=O)[C@@H]2CCCN2C(=O)[C@@H]2CCCN2C(=O)[C@H](C(C)C)NC(=O)[C@H](CC(C)C)NC(=O)[C@H]([C@@H](C)CC)NC1=O (cyclo(F[GABA(3R-Bn)]LIILVPP)) | Dose-dependent effect | Active | – | 11.87 min | – | – | – | – | – | – | – | –
CC[C@H](C)[C@@H]1NC(=O)[C@H](CC(C)C)NC(=O)C[C@H](Cc2ccccc2)CNC(=O)[C@H](Cc2ccccc2)NC(=O)[C@@H]2CCCN2C(=O)[C@@H]2CCCN2C(=O)[C@H](C(C)C)NC(=O)[C@H](CC(C)C)NC(=O)[C@H]([C@@H](C)CC)NC1=O (cyclo(F[GABA(3S-Bn)]LIILVPP)) | Non-toxic | Active | – | 11.63 min | – | – | – | Active | – | Active | 55% | 42%
CC[C@H](C)[C@@H]1NC(=O)[C@H](CC(C)C)NC(=O)C[C@@H](Cc2ccccc2)CNC(=O)C[C@@H](Cc2ccccc2)CNC(=O)[C@@H]2CCCN2C(=O)[C@@H]2CCCN2C(=O)[C@H](C(C)C)NC(=O)[C@H](CC(C)C)NC(=O)[C@H]([C@@H](C)CC)NC1=O (cyclo(IILVPP[GABA(3R-Bn)][GABA(3R-Bn)]L)) | Dose-dependent effect | Active | – | 9.242 min | – | – | – | – | – | – | – | –
CC[C@H](C)[C@@H]1NC(=O)[C@H](CC(C)C)NC(=O)C[C@H](Cc2ccccc2)CNC(=O)C[C@@H](Cc2ccccc2)CNC(=O)[C@@H]2CCCN2C(=O)[C@@H]2CCCN2C(=O)[C@H](C(C)C)NC(=O)[C@H](CC(C)C)NC(=O)[C@H]([C@@H](C)CC)NC1=O (cyclo(IILVPP[GABA(3R-Bn)][GABA(3S-Bn)]L)) | Dose-dependent effect | Active | – | 9.605 min | – | – | – | – | – | – | – | –
CC[C@H](C)[C@@H]1NC(=O)[C@H](CC(C)C)NC(=O)C[C@@H](Cc2ccccc2)CNC(=O)C[C@H](Cc2ccccc2)CNC(=O)[C@@H]2CCCN2C(=O)[C@@H]2CCCN2C(=O)[C@H](C(C)C)NC(=O)[C@H](CC(C)C)NC(=O)[C@H]([C@@H](C)CC)NC1=O (cyclo(IILVPP[GABA(3S-Bn)][GABA(3R-Bn)]L)) | Dose-dependent effect | Active | – | 10.543 min | – | – | – | – | – | – | – | –
CC[C@H](C)[C@@H]1NC(=O)[C@H](CC(C)C)NC(=O)C[C@H](Cc2ccccc2)CNC(=O)C[C@H](Cc2ccccc2)CNC(=O)[C@@H]2CCCN2C(=O)[C@@H]2CCCN2C(=O)[C@H](C(C)C)NC(=O)[C@H](CC(C)C)NC(=O)[C@H]([C@@H](C)CC)NC1=O (cyclo(IILVPP[GABA(3S-Bn)][GABA(3S-Bn)]L)) | Dose-dependent effect | Active | – | 10.11 min | – | – | – | – | – | – | – | –
